Results: ChEMBL document CHEMBL4321818, “Anti-biofilm Agents against Pseudomonas aeruginosa: A Structure-Activity Relationship Study of C-Glycosidic LecB Inhibitors” (J Med Chem, 2019)
The source made the active and inactive calls. No cut-off for these calls is given here.

How the values were obtained:
[1] = Protein binding in CD1 mouse plasma after 2 hrs by HPLC analysis relative to control; format: ADME, cell-free; settings: for PPB: mouse, 2 h; for fraction unbound at 2 h: CD1, mouse, read-out: PPB
In short: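 Rapid equilibrium dialysis with compound at 100 µM final in pooled CD-1 mouse plasma, naproxen as control. Incubated 37 °C for 2 h at 800 rpm. Samples matrix-matched, extracted with cold MeCN/H2O (90:10) containing caffeine internal standard, and quantified by HPLC-MS/MS. %free = buffer/plasma chamber concentration × 100; %bound = 100 − %free.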

[2] = Half life in CD1 mouse plasma at 10 mg/kg, po or ip after 24 hrs; format: ADME, organism-based
[3] = target: T1, Fucose-binding lectin PA-IIL (Pseudomonas aeruginosa (strain ATCC 15692 / DSM 22644 / CIP 104116 / JCM14847 / LMG 12228 / 1C / PRS 101 / PAO1), UniProt Q9HYN5); test: Inhibition of N-(fluorescein-5-yl)-N'-(alpha-L-fucopyranosyl ethylen)thiocarbamide binding to Pseudomonas aeruginosa PA14 LecB incubated for 22 to 24 hrs by fluorescence polarization assay
Target sequence in this assay (Q9HYN5 1-115): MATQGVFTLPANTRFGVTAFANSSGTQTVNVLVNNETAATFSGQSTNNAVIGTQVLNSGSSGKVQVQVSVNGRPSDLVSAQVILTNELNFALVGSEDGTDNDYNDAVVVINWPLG

[4] = target: T1, Fucose-binding lectin PA-IIL; test: Inhibition of N-(fluorescein-5-yl)-N'-(alpha-L-fucopyranosyl ethylen)thiocarbamide binding to Pseudomonas aeruginosa PAO1 LecB incubated for 22 to 24 hrs by fluorescence polarization assay
Target sequence in this assay (Q9HYN5 whole entry): as the sequence (Q9HYN5 1-115) above

HepG2 [5] = test: Cytotoxicity against human HepG2 cells assessed as reduction in cell viability up to 100 uM after 24 hrs by MTT assay; format: cell-based; settings: hepg2, 24 h
In short: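 Hep G2 cells grown in DMEM with 10% heat-inactivated FCS at 37 °C, 5% CO2, seeded and grown to 75% confluency. Exposed to 0.01–100 µM compound (DMSO stock diluted in PBS, final DMSO 0.1%) for 24 h. Washed, then MTT at 1 mg/mL final for 3 h. Solubilized in 0.04 M HCl/2-propanol, read at 560 nm with 670 nm reference. Normalized as (A−B)/(C−B), with B the Triton X-100 (0.5%) control and C the vehicle control. At least three assays.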

[6] = Intrinsic clearance in C57BL/6J mouse liver microsomes at 1 uM preincubated for 10 mins followed by NADPH addition and measured up to 45 mins by LC-MS/MS analysis; format: ADME, Microsome; settings: 0.75 h
In short: (§1)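 Compound at 1 µM in 0.1 M phosphate buffer pH 7.4 with liver microsomes at 0.5 mg/mL. Preincubated 10 min, then started with an NADPH regenerating system. Sampled at 1–45 min at 37 °C and quenched in MeCN with internal standard. Supernatant analyzed by LC-MS/MS. CLint = −slope of ln(peak area ratio) vs time × 1000/protein concentration. CYP marker substrates served as quality control.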

[7] = Intrinsic clearance in human liver microsomes at 1 uM preincubated for 10 mins followed by NADPH addition and measured up to 45 mins by LC-MS/MS analysis; format: ADME, Microsome; settings: 0.75 h; in short: as §1
[8] = Stability in mouse plasma at 25 uM measured up to 120 mins by HPLC-MS analysis; format: ADME, cell-free; settings: 2 h
In short: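 Compound from DMSO added to mouse plasma (pH 7.4, 37 °C) at 25 µM final. Incubated 0, 15, 30, 60, 90 and 120 min at 37 °C. Aliquots extracted with methanol containing internal standard and analyzed by HPLC-MS, normalized to internal standard and time 0. Procaine and propoxycaine served as unstable controls, procainamide (250 µM) as stable control. At least three independent repeats.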

HepG2 [9] = test: Cytotoxicity against human HepG2 cells assessed as cell viability at 100 uM after 24 hrs by MTT assay relative to control; format: cell-based; settings: hepg2, 24 h
In short: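 Hep G2 cells in DMEM + 10% FCS were grown to 75% confluency, then exposed to compound (0.01–100 µM, 0.1% DMSO final) for 24 h at 37 °C, 5% CO2. MTT was added at 1 mg/mL final for 3 h and solubilised in 0.04 M HCl/2-propanol; A560 read with 670 nm reference. Normalised (A−B)/(C−B) to 0.5% Triton X-100 and vehicle controls; SD of ≥3 assays.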

Pseudomonas aeruginosa [10] = test: Antibacterial activity against Pseudomonas aeruginosa PA14 transfected with pMP7605 plasmid at 100 uM after 23 hrs by fluorescence based confocal light microscopic analysis; format: functional, organism-based
Pseudomonas aeruginosa [11] = test: Antibiofilm activity against Pseudomonas aeruginosa PA14 transfected with pMP7605 plasmid at 100 uM after 48 hrs by fluorescence based confocal light microscopic analysis relative to control; format: functional; settings: PA14, 48 h
In short: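 P. aeruginosa PA14 wild type carrying the mCherry plasmid pMP7605 was grown overnight in LB at 37 °C, then diluted to OD600 0.02 in M63 minimal medium. Compound (100 µM final, from DMSO stock) was added and cultures incubated 48 h at 30 °C. Biofilm biomass was quantified by confocal laser scanning microscopy versus DMSO control; means ± SD of three independent assays, Student's t test.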

[12] = Solubility of compound in TBS/Ca containing 1% DMSO at 1 mM; settings: 1000 µM

`Cc1cc(C)c(S(=O)(=O)NC[C@H]2O[C@@H](C)[C@@H](O)[C@@H](O)[C@@H]2O)c(C)c1` showed a PPB [1] of 73% and a half-life [2] of 17 min.
`C[C@@H]1O[C@H](CNS(=O)(=O)c2ccn(C)n2)[C@@H](O)[C@H](O)[C@@H]1O` showed an IC50 [3] of 730 nM and an IC50 [4] of 7010 nM.
For `CO[C@H]1O[C@H](CNS(=O)(=O)c2c(C)cc(C)cc2C)[C@@H](O)[C@H](O)[C@@H]1O`, the fraction unbound at 2 h [1] was 0.3 to 0.4.
With `C[C@@H]1O[C@H](CNS(=O)(=O)c2cccs2)[C@@H](O)[C@H](O)[C@@H]1O` the PPB [1] was 81% and the half-life [2] was 34 min.
With `C[C@@H]1O[C@H](CNS(=O)(=O)c2cc(Cl)c(Cl)s2)[C@@H](O)[C@H](O)[C@@H]1O` the Activity (HepG2 [5]) was “Non-Toxic”, the “Intrinsic clearance (CLint)” value [6] was < 10 µL/min/mg and the “Intrinsic clearance (CLint)” value [7] was < 10 µL/min/mg. The Stability [8] was “Stable”.
`Cc1ccsc1S(=O)(=O)NC[C@H]1O[C@@H](C)[C@@H](O)[C@@H](O)[C@@H]1O` showed an IC50 [3] of 200 nM and an IC50 [4] of 1320 nM.
For `Cc1cccc(C#Cc2ccc(S(=O)(=O)NC[C@H]3O[C@@H](C)[C@@H](O)[C@@H](O)[C@@H]3O)s2)c1`, the IC50 [3] was 300 nM and the IC50 [4] was 1720 nM.
With `C[C@@H]1O[C@H](CNS(=O)(=O)c2ccc(C#CCCc3ccccc3)s2)[C@@H](O)[C@H](O)[C@@H]1O` the IC50 [3] was 400 nM and the IC50 [4] was 3130 nM.
With `C[C@@H]1O[C@H](CNS(=O)(=O)c2ccsc2)[C@@H](O)[C@H](O)[C@@H]1O` the IC50 [3] was 590 nM and the IC50 [4] was 1850 nM.
In the case of `Cc1ccc(S(=O)(=O)NC[C@H]2O[C@@H](C)[C@@H](O)[C@@H](O)[C@@H]2O)s1`, the Activity (HepG2 [5]) is reported as “Non-Toxic”, the “Intrinsic clearance (CLint)” value [6] is reported as 10 µL/min/mg and the “Intrinsic clearance (CLint)” value [7] is reported as < 10 µL/min/mg. For the same compound, the fraction unbound at 2 h [1] was 0.3 to 0.4, the IC50 [3] was 560 nM and the Stability [8] was “Stable”. For the same compound, the IC50 [4] was 3530 nM.
Work on `Cc1csc(S(=O)(=O)NC[C@H]2O[C@@H](C)[C@@H](O)[C@@H](O)[C@@H]2O)c1` yielded an IC50 [3] of 320 nM and an IC50 [4] of 2550 nM.
In the case of `COc1ccc(C#Cc2ccc(S(=O)(=O)NC[C@H]3O[C@@H](C)[C@@H](O)[C@@H](O)[C@@H]3O)s2)cc1`, the IC50 [3] is reported as 280 nM and the IC50 [4] is reported as 1750 nM.
`Cc1ccccc1C#Cc1ccc(S(=O)(=O)NC[C@H]2O[C@@H](C)[C@@H](O)[C@@H](O)[C@@H]2O)s1` showed an IC50 [3] of 270 nM and an IC50 [4] of 1620 nM.
In the case of `Cc1oncc1S(=O)(=O)NC[C@H]1O[C@@H](C)[C@@H](O)[C@@H](O)[C@@H]1O`, the Activity (HepG2 [5]) is reported as “Non-Toxic”, the “Intrinsic clearance (CLint)” value [6] is reported as < 10 µL/min/mg and the “Intrinsic clearance (CLint)” value [7] is reported as < 10 µL/min/mg. For the same compound, the fraction unbound at 2 h [1] was 0.3 to 0.4 and the Stability [8] was “Stable”.
For `C[C@@H]1O[C@H](CNC(=O)c2cc3ccccc3o2)[C@@H](O)[C@H](O)[C@@H]1O`, the IC50 [3] was 2410 nM and the IC50 [4] was 10200 nM.
Work on `C[C@@H]1O[C@H](CNC(=O)c2ccccc2)[C@@H](O)[C@H](O)[C@@H]1O` yielded an IC50 [3] of 3540 nM and an IC50 [4] of 8730 nM.
Work on `C[C@@H]1O[C@H](CNS(=O)(=O)c2ccc(/C=C\c3ccccc3)s2)[C@@H](O)[C@H](O)[C@@H]1O` yielded an IC50 [3] of 440 nM and an IC50 [4] of 2320 nM.
`CO[C@H]1O[C@H](CNS(=O)(=O)c2cccs2)[C@@H](O)[C@H](O)[C@@H]1O` gave a fraction unbound at 2 h [1] of 0.3 to 0.4.
In the case of `C[C@@H]1O[C@H](CNS(=O)(=O)c2ccc(C#Cc3ccccc3)s2)[C@@H](O)[C@H](O)[C@@H]1O`, the “Intrinsic clearance (CLint)” value [6] is reported as < 10 µL/min/mg, the “Intrinsic clearance (CLint)” value [7] is reported as < 10 µL/min/mg and the fraction unbound at 2 h [1] is reported as 0.3 to 0.4. The Activity (HepG2 [9]) was 64%, the Activity (Pseudomonas aeruginosa [10]) was “inactive” and the Stability [8] was “Stable”. For the same compound, the inhibition at 100 µM (Pseudomonas aeruginosa [11]) was > 90%.
With `Cc1cc(S(=O)(=O)NC[C@H]2O[C@@H](C)[C@@H](O)[C@@H](O)[C@@H]2O)c(C)s1` the Activity (HepG2 [5]) was “Non-Toxic”, the “Intrinsic clearance (CLint)” value [6] was < 10 µL/min/mg and the “Intrinsic clearance (CLint)” value [7] was < 10 µL/min/mg. The fraction unbound at 2 h [1] was 0.3 to 0.4, the Activity (Pseudomonas aeruginosa [10]) was “inactive” and the Stability [8] was “Stable”. For the same compound, the inhibition at 100 µM (Pseudomonas aeruginosa [11]) was > 80%.
In the case of `CCc1ccc(S(=O)(=O)NC[C@H]2O[C@@H](C)[C@@H](O)[C@@H](O)[C@@H]2O)s1`, the IC50 [3] is reported as 380 nM and the IC50 [4] is reported as 4020 nM.
For `Cc1ccc(C#Cc2ccc(S(=O)(=O)NC[C@H]3O[C@@H](C)[C@@H](O)[C@@H](O)[C@@H]3O)s2)cc1`, the IC50 [3] was 350 nM and the IC50 [4] was 1720 nM.
Compound `Cc1cc(S(=O)(=O)NC[C@H]2O[C@@H](C)[C@@H](O)[C@@H](O)[C@@H]2O)c(C(F)(F)F)o1` has an IC50 [3] of 460 nM and an IC50 [4] of 3470 nM.
`C[C@@H]1O[C@H](CNS(=O)(=O)c2ccco2)[C@@H](O)[C@H](O)[C@@H]1O` showed an IC50 [3] of 460 nM and an IC50 [4] of 3150 nM.
`C[C@@H]1O[C@H](CNS(=O)(=O)c2ccc(Br)s2)[C@@H](O)[C@H](O)[C@@H]1O` showed an IC50 [3] of 570 nM and an IC50 [4] of 3310 nM.
In the case of `C[C@@H]1O[C@H](CNC(=O)c2ccc(-c3ccccc3)s2)[C@@H](O)[C@H](O)[C@@H]1O`, the solubility [12] is reported as “Insoluble”.
